Assay results reported in ChEMBL document CHEMBL4219052, “Synthesis and biological evaluation of 6-substituted-5-fluorouridine ProTides” (Bioorg Med Chem, 2018).

How the values were obtained:
HEL 92.1.7 = experiment: Cytotoxicity against human HEL 92.1.7 cells after 72 hrs by MTS assay; format: functional, cell-based; conditions: HEL 92.1.7, 72 h
Procedure, shortened: (§1)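 Commercial screen: tumour cells seeded at 0.5 to 100 x 10³ cells/well the day before dosing, then exposed 72 h to compound in duplicate, 9 serial 3.16-fold dilutions from 198 µM top concentration. MTS added for a further 4 h at 37 °C, absorbance read; IC50 taken as 50% inhibition of viability by curve fitting.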

[1] = Cytotoxicity against African green monkey Vero cells measured after 3 days by CelltiterGlo luminescence assay; format: cell-based; conditions: chlorocebus sabaeus
Procedure, shortened: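 Vero cells seeded and left overnight; growth medium then replaced by serial compound dilutions, added in triplicate; medium-only wells defined 0% cytotoxicity. On day 3 cells were lysed and ATP content measured by luciferase luminescence (CellTiter-Glo); CC50 obtained from a 4-PL curve fit.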

[2] = Cytotoxicity against human Hs445 cells after 72 hrs by MTS assay; format: functional, cell-based; conditions: Hs 445, 72 h; procedure, shortened: as §1
Chikungunya virus = experiment: Antiviral activity against Chikungunya virus infected in African green monkey Vero cells assessed as reduction in virus-induced cytopathic effect pretreated for 1 hr followed by viral infection measured after 3 days by crystal violet staining based assay; format: functional, organism-based
RL = experiment: Cytotoxicity against human RL cells after 72 hrs by MTS assay; format: functional, cell-based; procedure, shortened: as §1
MCF7 = experiment: Cytotoxicity against human MCF7 cells after 72 hrs by MTS assay; format: functional, cell-based; conditions: MCF7, 72 h; procedure, shortened: as §1
SW-620 = experiment: Cytotoxicity against human SW620 cells after 72 hrs by MTS assay; format: functional, cell-based; conditions: SW-620, 72 h; procedure, shortened: as §1
[3] = target: T1, Uridine 5'-monophosphate synthase (Homo sapiens, UniProt P11172); experiment: Inhibition of human ODCase
T1 sequence (P11172 whole entry): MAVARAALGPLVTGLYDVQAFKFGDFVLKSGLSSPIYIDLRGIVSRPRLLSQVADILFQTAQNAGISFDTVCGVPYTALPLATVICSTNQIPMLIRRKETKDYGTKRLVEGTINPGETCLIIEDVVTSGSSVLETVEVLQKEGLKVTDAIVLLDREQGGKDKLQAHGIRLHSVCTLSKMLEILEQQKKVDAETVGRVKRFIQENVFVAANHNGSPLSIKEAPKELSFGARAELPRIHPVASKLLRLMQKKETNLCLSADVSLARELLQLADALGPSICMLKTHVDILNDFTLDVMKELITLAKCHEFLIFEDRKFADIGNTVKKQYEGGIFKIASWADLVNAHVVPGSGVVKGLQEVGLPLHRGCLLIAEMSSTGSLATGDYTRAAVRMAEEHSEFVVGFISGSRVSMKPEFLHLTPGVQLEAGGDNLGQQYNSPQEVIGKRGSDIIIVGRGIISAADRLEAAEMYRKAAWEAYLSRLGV

[4] = target: Orotidine 5'-phosphate decarboxylase (Methanobacterium thermoautotrophicum, UniProt O26232); experiment: Inhibition of Methanobacterium thermoautotrophicum ODCase; design: species or system Methanothermobacter thermautotrophicus
MV4-11 = experiment: Cytotoxicity against human MV411 cells after 72 hrs by MTS assay; format: functional, cell-based; conditions: MV4-11, 72 h; procedure, shortened: as §1
MIA PaCa-2 = experiment: Cytotoxicity against human MIAPaCa2 cells after 72 hrs by MTS assay; format: functional, cell-based; conditions: MIA PaCa-2, 72 h; procedure, shortened: as §1
Carboxypeptidase Y = target: T2, Carboxypeptidase Y (Saccharomyces cerevisiae (strain ATCC 204508 / S288c) (Baker's yeast), UniProt P00729); experiment: Prodrug activation assessed as yeast carboxypeptidase Y mediated diastereoisomer formation at pH 7.6 by 31P NMR analysis
T2 sequence (P00729 whole entry): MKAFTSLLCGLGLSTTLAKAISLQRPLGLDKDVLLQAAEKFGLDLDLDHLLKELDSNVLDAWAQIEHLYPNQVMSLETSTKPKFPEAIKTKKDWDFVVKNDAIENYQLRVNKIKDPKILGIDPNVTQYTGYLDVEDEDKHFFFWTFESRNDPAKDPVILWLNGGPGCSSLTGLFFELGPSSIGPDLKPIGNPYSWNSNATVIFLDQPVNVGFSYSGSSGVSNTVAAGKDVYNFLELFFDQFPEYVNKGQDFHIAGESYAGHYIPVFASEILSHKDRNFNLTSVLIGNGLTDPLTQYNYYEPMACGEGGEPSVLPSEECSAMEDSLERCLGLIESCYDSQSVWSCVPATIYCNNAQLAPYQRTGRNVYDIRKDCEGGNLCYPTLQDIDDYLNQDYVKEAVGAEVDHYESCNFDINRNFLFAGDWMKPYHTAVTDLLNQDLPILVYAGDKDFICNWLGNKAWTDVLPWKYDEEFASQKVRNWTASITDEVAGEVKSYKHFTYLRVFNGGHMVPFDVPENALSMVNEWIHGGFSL
Procedure, shortened: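 ProTide (5.0 mg) dissolved in acetone-d6 (0.15 mL) plus Trizma buffer pH 7.6 (0.30 mL), treated with carboxypeptidase Y; conversion followed by ³¹P NMR over 14 h.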

Sequence of Orotidine 5'-phosphate decarboxylase (O26232 whole entry): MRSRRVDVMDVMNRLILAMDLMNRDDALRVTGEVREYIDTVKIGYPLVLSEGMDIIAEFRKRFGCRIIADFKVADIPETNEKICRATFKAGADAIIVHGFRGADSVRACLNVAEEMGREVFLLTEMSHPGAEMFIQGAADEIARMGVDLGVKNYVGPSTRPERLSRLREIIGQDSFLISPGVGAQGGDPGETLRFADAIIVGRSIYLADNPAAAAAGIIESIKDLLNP

CCc1c(F)c(=O)[nH]c(=O)n1[C@@H]1O[C@H](COP(=O)(N[C@@H](C)C(=O)OCc2ccccc2)Oc2cccc3ccccc23)[C@@H](O)[C@H]1O (some centres not stated)
IC50 (HEL 92.1.7): > 50 µM | CC50 at 72 h [1]: 53.1 µM | IC50 [2]: 10 µM | EC50 (Chikungunya virus): > 50 µM | IC50 (RL): 27 µM | IC50 (MCF7): > 50 µM | IC50 (SW-620): 12 µM

NC(=O)c1[nH]nc([C@@H]2O[C@H](CO)[C@@H](O)[C@H]2O)c1O [PYRAZOFURIN]
Ki [3]: 0.017 µM | Ki [4]: 6.2 µM

CCCCCOC(=O)[C@H](C)NP(=O)(OC[C@H]1O[C@@H](n2c(I)c(F)c(=O)[nH]c2=O)[C@H](O)[C@@H]1O)Oc1ccccc1 (some centres not stated)
IC50 (HEL 92.1.7): 0.5 µM | IC50 (MV4-11): 0.2 µM | IC50 [2]: 2.6 µM | IC50 (RL): 0.8 µM | IC50 (MCF7): 7.83 µM | IC50 (SW-620): 1.12 µM | IC50 (MIA PaCa-2): 1.31 µM

Cc1c(F)c(=O)[nH]c(=O)n1[C@@H]1O[C@H](CO)[C@@H](O)[C@H]1O
IC50 (HEL 92.1.7): 14 µM | CC50 at 72 h [1]: 9.04 µM | IC50 (MV4-11): 2 µM | IC50 [2]: 7 µM | EC50 (Chikungunya virus): > 200 µM | IC50 (RL): 16 µM | IC50 (MCF7): 5.4 µM | IC50 (SW-620): 8.5 µM | IC50 (MIA PaCa-2): 12 µM

CCCCCCOC(=O)[C@H](C)NP(=O)(OC[C@H]1O[C@@H](n2c(N=[N+]=[N-])c(F)c(=O)[nH]c2=O)[C@H](O)[C@@H]1O)Oc1ccccc1 (some centres not stated)
Drug metabolism (Carboxypeptidase Y): 3.64 to 3.82 ppm | IC50 (HEL 92.1.7): 39 µM | IC50 (MV4-11): 9 µM | IC50 [2]: 18 µM | IC50 (RL): 20 µM | IC50 (MCF7): > 50 µM | IC50 (SW-620): 38 µM | IC50 (MIA PaCa-2): > 50 µM

Cc1c(F)c(=O)[nH]c(=O)n1[C@@H]1O[C@H](COP(=O)(N[C@@H](C)C(=O)OCc2ccccc2)Oc2ccccc2)[C@@H](O)[C@H]1O (some centres not stated)
IC50 (HEL 92.1.7): > 50 µM | IC50 (MV4-11): > 50 µM | IC50 [2]: > 50 µM | IC50 (RL): > 50 µM | IC50 (MCF7): > 50 µM | IC50 (SW-620): > 50 µM | IC50 (MIA PaCa-2): > 50 µM

Cc1c(F)c(=O)[nH]c(=O)n1[C@@H]1O[C@H](COP(=O)(N[C@@H](C)C(=O)OCC(C)(C)C)Oc2cccc3ccccc23)[C@@H](O)[C@H]1O (some centres not stated)
IC50 (HEL 92.1.7): > 50 µM | CC50 at 72 h [1]: 81.3 µM | IC50 (MV4-11): > 50 µM | IC50 [2]: > 50 µM | EC50 (Chikungunya virus): > 200 µM | IC50 (RL): > 50 µM | IC50 (MCF7): > 50 µM | IC50 (SW-620): > 50 µM | IC50 (MIA PaCa-2): > 50 µM

C[C@H](NP(=O)(OC[C@H]1O[C@@H](n2c(I)c(F)c(=O)[nH]c2=O)[C@H](O)[C@@H]1O)Oc1ccccc1)C(=O)OC1CCCCC1 (some centres not stated)
IC50 (HEL 92.1.7): 4.1 µM | IC50 (MV4-11): 0.74 µM | IC50 [2]: 3.8 µM | IC50 (RL): 2.6 µM | IC50 (MCF7): 8.12 µM | IC50 (SW-620): 4.84 µM | IC50 (MIA PaCa-2): 4.57 µM

CCCCCCOC(=O)[C@H](C)NP(=O)(OC[C@H]1O[C@@H](n2c(C)c(F)c(=O)[nH]c2=O)[C@H](O)[C@@H]1O)Oc1ccccc1 (some centres not stated)
IC50 (HEL 92.1.7): > 50 µM | CC50 at 72 h [1]: > 200 µM | IC50 (MV4-11): > 50 µM | IC50 [2]: > 50 µM | EC50 (Chikungunya virus): > 200 µM | IC50 (RL): > 50 µM | IC50 (MCF7): > 50 µM | IC50 (SW-620): > 50 µM | IC50 (MIA PaCa-2): > 50 µM

CCOC(=O)[C@H](C)NP(=O)(OC[C@H]1O[C@@H](n2c(N=[N+]=[N-])c(F)c(=O)[nH]c2=O)[C@H](O)[C@@H]1O)Oc1ccccc1 (some centres not stated)
IC50 (HEL 92.1.7): > 50 µM | IC50 (MV4-11): > 50 µM | IC50 [2]: 44 µM | IC50 (RL): > 50 µM | IC50 (MCF7): > 50 µM | IC50 (SW-620): > 50 µM | IC50 (MIA PaCa-2): > 50 µM
